# Published values gathered from unrelated publications.
# Each line is one published result; the experiments were not run side by side.
# Sialidase-4: Sialidase-4 (Homo sapiens, UniProt Q8WWR8)
# ache: Acetylcholinesterase (ache, Electrophorus electricus, UniProt O42275)
# ALOX15: Polyunsaturated fatty acid lipoxygenase ALOX15 (ALOX15, Homo sapiens, UniProt P16050)
Compound,target,read-out,mode,method,setting,IC50 [µM]
O=C(N1CCC2(CC1)C[C@@H](CN1CCCCS1(=O)=O)CCO2)C1(c2ccccc2)CCCC1,"ATP-dependent RNA helicase DDX3X (DDX3X, Homo sapiens, UniProt O00571)",ATPase activity,inhibitor,,,> 50
CN(C(=O)CC(C)(C)C)[C@H]1[C@H]([C@H](O)[C@H](O)CO)OC(C(=O)O)=C[C@@H]1O,Sialidase-4,enzyme activity,inhibitor,,,> 500
CCN(C)C(=O)Oc1ccc(/C=C/C(=O)NC2CCN(Cc3ccccc3)CC2)cc1OC,ache,enzyme activity,inhibitor,Ellman,,3.9
CC(C(=O)O)n1nc(Cn2cc3cc(OCCF)c(Cl)cc3n2)c2ccccc2c1=O (racemic),"Sphingosine 1-phosphate receptor 1 (S1PR1, Homo sapiens, UniProt P21453)",ligand displacement,,radioligand,cell membranes,> 1
Fc1ccc(-c2nnc(-c3ccc(OCc4cn(Cc5ccc(Cl)cc5)nn4)cc3)o2)cc1,ache,enzyme activity,inhibitor,Ellman,,> 100
CC(C)(C)OC(=O)NC1CCCN(C(=O)/C=C/c2ccc([N+](=O)[O-])cc2)C1 (stereo not drawn),ache,enzyme activity,inhibitor,Ellman,,> 50
CCOC(=O)c1ccccc1-c1c2ccc(=O)cc-2oc2cc(OCCCNC(=O)C(OC(=O)c3ccccc3)C3CC3)ccc12 (stereo not drawn),ALOX15,enzyme activity,inhibitor,absorbance,,43.7
CN1CC[C@@]2(C)c3cc(OC(=O)Nc4ccccc4)ccc3N(C)[C@@H]12,"Aldehyde dehydrogenase 1A1 (ALDH1A1, Homo sapiens, UniProt P00352)",enzyme activity,inhibitor,fluorescence,,< 10
CC(C)CCC(=O)N[C@H]1[C@H]([C@H](O)[C@H](O)CO)OC(C(=O)O)=C[C@@H]1O,Sialidase-4,enzyme activity,inhibitor,,,270
O=[N+]([O-])c1ccc(-c2nnc(-c3ccc(OCc4cn(Cc5ccc(F)cc5)nn4)cc3)o2)cc1,ache,enzyme activity,inhibitor,Ellman,,> 100
COc1cc(CCC(=O)N2CCC(Cc3ccccc3)CC2)ccc1OC(=O)N(c1ccccc1)c1ccccc1,ache,enzyme activity,inhibitor,Ellman,,10.5
CCOC(=O)c1ccccc1-c1c2ccc(=O)cc-2oc2cc(OCCCNc3c(-c4ccc(Cl)cc4)nc4ccccn34)ccc12,ALOX15,enzyme activity,inhibitor,absorbance,,78.7
CCN[C@H]1[C@H]([C@H](O)[C@H](O)CO)OC(C(=O)O)=C[C@@H]1O,Sialidase-4,enzyme activity,inhibitor,,,> 500
O=C(/C=C/c1ccc(OC(=O)N2CCCC2)cc1)NC1CCN(Cc2ccccc2)CC1,ache,enzyme activity,inhibitor,Ellman,,4.5
Cc1cn([C@H]2[C@H]([C@H](O)[C@H](O)CO)OC(C(=O)O)=C[C@@H]2O)nn1,Sialidase-4,enzyme activity,inhibitor,,,26
CCOC(=O)c1ccccc1-c1c2ccc(=O)cc-2oc2cc(OCCCNc3c(-c4ccc([N+](=O)[O-])cc4)nc4ccccn34)ccc12,ALOX15,enzyme activity,inhibitor,absorbance,,> 100
CCCC[C@H]1C(=O)N(C)[C@@H](CCCC)C(=O)N[C@@H](CCCCNC(=O)CN2CCN(CC(=O)O)CCN(CC(=O)O)CC2)C(=O)N[C@H](C(=O)NCC(N)=O)CSCC(=O)N[C@@H](Cc2ccc(O)cc2)C(=O)N(C)[C@@H](C)C(=O)N[C@@H](CC(N)=O)C(=O)N2CCC[C@H]2C(=O)N[C@@H](Cc2c[nH]cn2)C(=O)N[C@@H](CCC(=O)O)C(=O)N2C[C@H](O)C[C@H]2C(=O)N[C@@H](Cc2c[nH]c3ccccc23)C(=O)N[C@@H](CO)C(=O)N[C@@H](Cc2cn(CC(=O)O)c3ccccc23)C(=O)N1C,"Programmed cell death 1 ligand 1 (CD274, Homo sapiens, UniProt Q9NZQ7)",ligand displacement,,radioligand,,0.00245
CC(C)(C)c1cn([C@H]2[C@H]([C@H](O)[C@H](O)CO)OC(C(=O)O)=C[C@@H]2O)nn1,Sialidase-4,enzyme activity,inhibitor,,,80
